Source: PubChem BioAssay (Johns Hopkins Ion Channel Center)
Kir21 block: blocks the mouse Kir2.1 inward-rectifier potassium channel; B-score at 10 µM; HEK293-Kir2.1, FluxOR thallium flux fluorescence; active compounds read low; AID 1672; hit rate 0.85% among 310,000;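 active = fluorescence ratio B-score at or below minus 3 SD of library scores, with starting-brightness B-score within 2 SD, cut at about -4.2 in these data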;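 also: channel flux triggered by added potassium and thallium sulfate stimulus; B-score of peak minus minimum fluorescence over baseline after thallium stimulus; more negative B-score means stronger Kir2.1 block with less thallium influx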
KCNK3 inh: human KCNK3 channel inhibition, primary screen. AID 602410. B-score at 10 µM. O14649. hit rate 0.84% among 340,000. CHO-KCNK3 thallium flux, FluxOR fluorescence; active compounds read low;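 active = B-score under library mean minus 4 SD, starting fluorescence ratio at most library mean plus 5 SD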;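 also: more negative B-score means stronger inhibition of thallium flux through KCNK3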
KCNQ1 block: human KCNQ1 channel inhibition; P51787; CHO-K1 KCNQ1, FluxOR thallium flux fluorescence; active compounds read high; B-score at 10 µM; hit rate 1.3% among 310,000; AID 2642;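 active = compounds whose thallium flux B-score, printed positive for inhibition, exceeds three library SD while starting fluorescence stays within three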;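 also: channel opened by potassium depolarization with thallium stimulus after 20 min compound exposure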
Target sequence (P51787 whole entry, looked up): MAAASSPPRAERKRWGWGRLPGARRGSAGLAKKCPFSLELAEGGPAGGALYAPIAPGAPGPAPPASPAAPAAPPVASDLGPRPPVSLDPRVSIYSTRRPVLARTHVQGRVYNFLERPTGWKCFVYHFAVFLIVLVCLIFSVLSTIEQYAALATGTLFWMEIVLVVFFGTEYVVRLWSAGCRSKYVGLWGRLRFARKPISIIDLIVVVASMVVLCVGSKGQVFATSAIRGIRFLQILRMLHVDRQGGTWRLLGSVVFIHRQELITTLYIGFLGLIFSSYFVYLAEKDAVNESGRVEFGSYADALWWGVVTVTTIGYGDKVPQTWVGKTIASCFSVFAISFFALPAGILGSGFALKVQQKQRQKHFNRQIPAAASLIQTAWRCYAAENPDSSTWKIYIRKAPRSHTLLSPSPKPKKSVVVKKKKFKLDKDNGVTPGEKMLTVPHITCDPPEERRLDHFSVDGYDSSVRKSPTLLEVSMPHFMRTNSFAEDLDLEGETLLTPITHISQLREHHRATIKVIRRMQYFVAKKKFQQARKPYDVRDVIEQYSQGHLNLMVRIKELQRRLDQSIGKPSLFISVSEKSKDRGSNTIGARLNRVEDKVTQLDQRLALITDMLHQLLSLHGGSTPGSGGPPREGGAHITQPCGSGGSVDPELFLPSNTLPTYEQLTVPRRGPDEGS
KCNQ1 pot: human KCNQ1 channel potentiation or activation | P51787 | CHO-K1 KCNQ1, thallium flux FluxOR fluorescence; active compounds read high | B-score at 10 µM | hit rate 0.35% among 310,000;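 active = fluorescence ratio B-score, a plate-corrected score, at least three library SD, with initial intensity B-score within 5 SD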
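Assay system: CHO-K1 cells stably expressing KCNQ1. Medium: assay buffer for compound exposure, DMSO matched across wells. Timing: 37 °C overnight plating, 90-min dark dye load, 20-min compound pretreatment. Signal: kinetic FluxOR fluorescence, 10 s baseline plus 110 s post-stimulus.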
hERG protect: hERG (human) protection from proarrhythmic block; Q12809; CHO-hERG, FluxOR thallium flux, dofetilide IC70 present; activation (rescue from dofetilide block), less the hit threshold, % at 10 µM; hit rate 0.51% among 310,000; AID 1511;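 active = activation above the mean of controls blocked by dofetilide plus 5 SD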;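 also: thallium influx through hERG after potassium depolarization seen as dye fluorescence rise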
KCNK9 inh: human KCNK9 channel inhibition | AID 488922 | B-score at 10 µM | HEK293 KCNK9, FluxOR thallium flux fluorescence; active compounds read low | hit rate 1.2% among 310,000;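 active = ratio B-score over 3 SD below the library mean, with starting fluorescence within 5 SD of its mean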;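 also: negative B-score means less thallium flux so channel inhibition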
KCNK9 block conf: human KCNK9 inhibitor confirmation; shares compounds with KCNK9 inh; HEK293 KCNK9 cells, FluxOR thallium flux fluorescence; inhibition, % at 10 µM; hit rate 43% among 4,900;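 active = thallium signal inhibited by more than 5 SD of the compound-free buffer control wells, on both duplicate plates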
Kir2-1 spec: mouse Kir2.1 off-target activity of KCNK9 modulators; inhibition, % at 10 µM; Kir2.1 cells, FluxOR thallium flux fluorescence; AID 492993; shares compounds with KCNK9 inh; hit rate 4% among 4,900;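 active = thallium signal drop more than 5 SD beyond the mean of the no-compound control wells, seen in both duplicate plates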;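 also: signal is fluorescence rise after thallium addition divided by baseline fluorescence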
KCNK9 uninduced: second counter-screen for KCNK9 modulators: effect in non-induced cells | shares compounds with KCNK9 inh | non-induced KCNK9-HEK293, FluxOR thallium flux | inhibition, % at 10 µM | hit rate 40% among 4,900;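 active = thallium signal drop beyond 5 SD of the untreated control mean, on both duplicate plates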
Of the large screens only hits and unclear results are named; the others gave an inactive call (follow-up assays come after a bar, where shown). A selection: hits, their analogues and other compounds. The true share with any hit is near 3.7%.

CC(=O)C1=C(O)C(CSCc2ccccc2)N(C)C1=O (stereo not given)	none (no result: Kir21 block, KCNQ1 block, KCNQ1 pot, hERG protect, KCNK9 inh)
O=C(Nc1cccc(-c2cn3ccccc3n2)c1)c1cccs1	KCNK9 inh -8.5 | KCNK9 block conf 52% | Kir2-1 spec inactive | KCNK9 uninduced inactive
Cc1ccc(SCCN2CCN(CC(C)C)CCC2=O)cc1	none | KCNK9 block conf inactive | Kir2-1 spec inactive | KCNK9 uninduced inactive
Cc1noc(NS(=O)(=O)c2ccc(NC(=O)Nc3ccc(Cl)c(Cl)c3)cc2)c1C	none | KCNK9 block conf inactive | Kir2-1 spec inactive | KCNK9 uninduced inactive
Cc1ccc(C(=O)CSC2=C(C#N)C(c3ccco3)C3=C(CC(C)(C)CC3=O)N2)cc1 (stereo not given)	KCNK3 inh -10, KCNK9 inh -8.4 | KCNK9 block conf 46% | Kir2-1 spec inactive | KCNK9 uninduced 33%
O=C(C[C@@H]1C/C=C\C[C@@H](Cc2ccc(F)cc2)C(=O)OCCNC1=O)NCCO	none (no result: Kir21 block, KCNQ1 block, KCNQ1 pot, hERG protect, KCNK9 inh)
CC1(C)Cc2c(C#N)c(SCCO)nc(N3CCOCC3)c2CO1	none
CCOC(=O)c1cc(-c2ccc(OC)cc2F)nc2c1c(C)nn2CCC#N	KCNQ1 block 6, KCNK9 inh -10.6 | KCNK9 block conf 53.5% | Kir2-1 spec inactive | KCNK9 uninduced 33.5%
COCCN(C(=O)C1CC(=O)N(Cc2ccc(C)cc2)C1)c1c(N)n(CC(C)C)c(=O)[nH]c1=O (stereo not given)	none (no result: Kir21 block, KCNQ1 block, KCNQ1 pot, hERG protect, KCNK9 inh)
CCn1c(C)c(C(C)=O)c(N2CCN(C(c3ccccc3)c3ccccc3)CC2)nc1=S	KCNK9 inh -9.1 | KCNK9 block conf inactive | Kir2-1 spec inactive | KCNK9 uninduced inactive
Cc1ccc(C(=O)N(Cc2nc(-c3ccc(C)cc3)no2)C(C)C)cc1	none
Clc1ccc(-c2nc3ccccc3nc2-c2ccccc2)cc1	none
CCCCn1c(C2CCCCC2)nc2cc3[nH]c(=O)c(C(C)C)nc3cc21	none
CCOc1ccc(S(=O)(=O)NC(C)C(=O)NCc2ccc3c(c2)OCO3)cc1 (stereo not given)	none
Cc1cc(C)c(-c2csc(NC(=O)COC(=O)c3ccc4c(c3)OCO4)n2)c(C)c1	none | KCNK9 block conf inactive | Kir2-1 spec inactive | KCNK9 uninduced inactive
Cc1ccc(CN2C(=O)C(Cc3ccccc3)Nc3ncnc(N4CCCCC4)c32)cc1 (stereo not given)	KCNK9 inh -14 | KCNK9 block conf 64% | Kir2-1 spec inactive | KCNK9 uninduced 38%
Cc1ccc(C(=O)NCCS(=O)(=O)N2CCN(c3ccccc3F)CC2)cc1[N+](=O)[O-]	none
O=C(Nc1nncs1)C12CC3CC(CC(Cl)(C3)C1)C2	none
Cc1ccc(O)c(C(=O)c2cc(C(=O)NCCc3ccccc3)c(=O)n(CCc3ccccc3)c2)c1	KCNQ1 block 6 | KCNK9 block conf inactive | Kir2-1 spec inactive | KCNK9 uninduced inactive
O=C(O)/C(=C\c1ccc(-c2ccccc2[N+](=O)[O-])o1)c1ccccc1	none
O=C(c1cc(COc2ccccc2)on1)N1CCCC(CN2CCOCC2)C1 (stereo not given)	none
CC(C)OC(=O)c1c(NS(=O)(=O)c2ccccc2)sc2c1CCCC2	KCNQ1 pot 31, hERG protect 18 | KCNK9 block conf inactive | Kir2-1 spec inactive | KCNK9 uninduced inactive
O=C(c1cccs1)c1no[n+]([O-])c1C(=O)c1cccs1	KCNQ1 block 9, KCNK9 inh -11.3 | KCNK9 block conf 44.5% | Kir2-1 spec 35.5% | KCNK9 uninduced 52.5%
O=C(NC(=S)Nc1ccc(Cl)cn1)C12CC3CC(CC(C3)C1)C2	none
COC(=O)c1sccc1NC(=O)c1cc(-c2cc(C)ccc2C)nc2ccccc12	none
Cc1ccc(SCCCn2cnc3ccccc3c2=O)cc1	none | KCNK9 block conf inactive | Kir2-1 spec inactive | KCNK9 uninduced inactive
CCOC(=O)/C(=C/c1c2ccccc2cc2ccccc12)NC(=O)c1ccccc1	KCNK3 inh -11, KCNK9 inh -16 | KCNK9 block conf 58% | Kir2-1 spec inactive | KCNK9 uninduced 39%
Oc1cc(-c2ccccc2)c2ccccc2c1	Kir21 block -4.6, KCNQ1 block 8, KCNK9 inh -11 | KCNK9 block conf 49% | Kir2-1 spec inactive | KCNK9 uninduced 34%
CCCCn1c(N)c(N(CCOC)C(=O)c2ccc(F)c(S(=O)(=O)N3CCOCC3)c2)c(=O)[nH]c1=O	none
Cc1ccc(C(=O)N2CCC(C(=O)c3ccc(F)cc3)CC2)cc1	none (no result: Kir21 block, KCNQ1 block, KCNQ1 pot, hERG protect, KCNK9 inh)
CC(C)(C)c1ccc(C(=O)Nc2ccc(Oc3cccnc3)nc2)cc1	none
O=[N+]([O-])/C(=C\Nc1ccc(F)cc1F)S(=O)(=O)c1ccccc1	none
CCCCCCCCNC(=O)/C(C#N)=C/c1ccc2c(c1)OCCO2	none | KCNK9 block conf inactive | Kir2-1 spec inactive | KCNK9 uninduced inactive
COC(C)c1oc2c(C)c3oc(=O)cc(C)c3cc2c1C (stereo not given)	none
Cc1ccc(OCCNC(=O)c2ccc3ccccc3n2)cc1	none | KCNK9 block conf inactive | Kir2-1 spec inactive | KCNK9 uninduced inactive
Cc1noc(C)c1COc1ccccc1C(=O)N(C)Cc1ccc(C(C)(C)C)cc1	none (no result: Kir21 block, KCNQ1 block, KCNQ1 pot, hERG protect, KCNK9 inh)
O=C(C1=C[C@H](c2ccc(Br)cc2)C[C@H](OCCCCO)O1)N1CCN(Cc2ccccc2)CC1	none | KCNK9 block conf inactive | Kir2-1 spec inactive | KCNK9 uninduced inactive
C#CC(C)OC(=O)Nc1cnccc1C(F)(F)F (stereo not given)	none
CN(Cc1ccccc1)c1nc(N)c([N+](=O)[O-])c(NCc2ccccc2)n1	Kir21 block -4.5, KCNK9 inh -10 | KCNK9 block conf 57% | Kir2-1 spec inactive | KCNK9 uninduced 57%
COc1ccc(NC2CCCN(C(=O)CCc3scnc3C)C2)cc1 (stereo not given)	none
O=C(CCNc1cc(Cl)cc(Cl)c1)c1cccs1	KCNK9 inh -8.7 | KCNK9 block conf inactive | Kir2-1 spec inactive | KCNK9 uninduced 38%
COc1ccc(CNC2CCSc3ccccc32)cc1OC (stereo not given)	none
O=c1cc(O)sc2ccccc12	none
CCCCN(CC(O)COc1cccc(C)c1)CC(O)COc1cccc(C)c1 (stereo not given)	none | KCNK9 block conf inactive | Kir2-1 spec inactive | KCNK9 uninduced 41.5%
